According to ChEMBL document CHEMBL1124037, “Structure-activity relationship in PAF-acether. 4. Synthesis and biological activities of carboxylate isosteres” (J Med Chem, 1988):

Tests used:
Oryctolagus cuniculus [1] = assay: In vitro antiaggregation activity against PAF-acether induced platelet aggregation when administered at dose of 1 uM/Kg after 2 minutes; type: functional
Oryctolagus cuniculus [2] = species: Oryctolagus cuniculus; assay: In vitro aggregant (agonist) activity inducing platelet aggregation
Cavia porcellus [3] = assay: In vivo activity for protection against PAF acether induced thrombocytopenia in guinea pig after 5 min of intravenous administration (1 mg/kg); type: functional
In short: (§1)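 Male Hartley guinea pigs (450-500 g), urethane 1.25 g/kg ip, pancuronium 2 mg/kg, ventilated (50 strokes/min, 10 mL/kg). Antagonist iv 5 min before PAF 100 ng/kg iv. Konzett-Rossler lung inflation resistance vs control group; platelet counts from carotid blood 1 min before and after PAF. Percent inhibition per dose.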

Cavia porcellus [4] = assay: In vivo activity for protection against PAF acether induced thrombocytopenia in guinea pig after 5 min of intravenous administration (2 mg/kg); type: functional; in short: as §1
Cavia porcellus [5] = assay: In vivo activity for protection against PAF-acether induced bronchoconstriction in guinea pig after 5 min of intravenous administration (0.5 mg/kg); type: functional; in short: as §1
Cavia porcellus [6] = assay: In vivo activity for protection against PAF-acether induced bronchoconstriction in guinea pig after 5 min of intravenous administration (1 mg/kg); type: functional; in short: as §1
Cavia porcellus [7] = assay: In vivo activity for protection against PAF-acether induced bronchoconstriction in guinea pig after 5 min of intravenous administration (2 mg/kg); type: functional; in short: as §1
Cavia porcellus [8] = assay: In vivo activity for protection against acetylcholine induced bronchoconstriction in guinea pig after 5 min of intravenous administration (1 mg/kg); type: functional
Cavia porcellus [9] = assay: In vivo activity for protection against acetylcholine induced bronchoconstriction in guinea pig after 5 min of intravenous administration (2 mg/kg); type: functional
Cavia porcellus [10] = assay: In vivo activity for protection against histamine induced bronchoconstriction in guinea pig after 5 min of intravenous administration (1 mg/kg); type: functional
Cavia porcellus [11] = assay: In vivo activity for protection against histamine induced bronchoconstriction in guinea pig after 5 min of intravenous administration (2 mg/kg); type: functional
Oryctolagus cuniculus [12] = assay: […] antagonistic activity against platelet aggregation; type: functional
Oryctolagus cuniculus [13] = assay: […] antagonistic activity against PAF induced platelet aggregation (5 x 10e-8 M ); type: functional
In short: (§2)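 Rabbit PRP (male New Zealand, citrated cardiac-puncture blood, 300g 10 min; 300 000 per µL). Antagonist added to stirred PRP 2 min before PAF (5×10⁻⁸ M), collagen (40 µg/mL) or arachidonic acid (2×10⁻⁴ M). Born turbidimetric aggregometry; inhibition vs control aggregation; IC50 from dose-response curves. Compounds dissolved in ethanol 10 mg/mL stock, diluted in saline.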

Oryctolagus cuniculus [14] = assay: […] antagonistic activity against collagen induced platelet aggregation (40 ug/mL); type: functional; in short: as §2
Oryctolagus cuniculus [15] = assay: […] antagonistic activity against arachidonic-acid induced platelet aggregation (2*10e-4 M); type: functional; in short: as §2
Rattus norvegicus [16] = assay: In vivo activity for protection against PAF acether induced hypotension in rat after 5 mins of intravenous administration (2 mg/kg); type: functional
In short: (§3)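 Male Sprague-Dawley rats (280-300 g), pentobarbital 50 mg/kg ip; jugular iv dosing, carotid arterial pressure by transducer. Control response to PAF 0.3 µg/kg iv, then antagonist; PAF 0.3 µg/kg re-injected and hypotension recorded. One antagonist dose per rat; percent inhibition per dose.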

Rattus norvegicus [17] = assay: In vivo activity for protection against acetylcholine induced hypotension in rat after 5 mins of intravenous administration (2 mg/kg); type: functional
In short: (§4)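 Male Sprague-Dawley rats (280-300 g), pentobarbital 50 mg/kg ip; jugular iv dosing, carotid pressure recorded. Same protocol as the PAF challenge but using acetylcholine 1 µg/kg iv as agonist: control response, antagonist, then re-challenge. One antagonist dose per rat; percent inhibition per dose.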

Cavia porcellus [18] = assay: In vivo activity for protection against PAF acether induced bronchoconstriction in guinea pig after 5 min of intravenous administration (1 mg/kg); type: functional; in short: as §1
Cavia porcellus [19] = assay: In vivo activity for protection against PAF acether induced bronchoconstriction in guinea pig after 5 min of intravenous administration (2 mg/kg); type: functional; in short: as §1
Cavia porcellus [20] = assay: In vivo activity for protection against acetylcholine induced bronchoconstriction in guinea pig after 5 min of intravenous administration (5 mg/kg); type: functional
Rattus norvegicus [21] = assay: In vivo activity for protection against PAF acether induced hypotension in rat after 5 mins of intravenous administration (5 mg/kg); type: functional; in short: as §3
Rattus norvegicus [22] = assay: In vivo activity for protection against acetylcholine induced hypotension in rat after 5 mins of intravenous administration (5 mg/kg); type: functional; in short: as §4
Cavia porcellus [23] = assay: In vivo activity for protection against PAF acether induced thrombocytopenia in guinea pig after 5 min of intravenous administration (0.5 mg/kg); type: functional; in short: as §1
Cavia porcellus [24] = assay: In vivo activity for protection against PAF acether induced bronchoconstriction in guinea pig after 5 min of intravenous administration (0.5 mg/kg); type: functional; in short: as §1
Rattus norvegicus [25] = assay: In vivo activity for protection against PAF acether induced hypotension in rat after 5 mins of intravenous administration (1 mg/kg); type: functional; in short: as §3
Rattus norvegicus [26] = assay: In vivo activity for protection against acetylcholine induced hypotension in rat after 5 mins of intravenous administration (1 mg/kg); type: functional; in short: as §4
Cavia porcellus [27] = assay: In vivo activity for protection against acetylcholine-induced bronchoconstriction in guinea pig after 5 min of intravenous administration (1 mg/kg); type: functional
Cavia porcellus [28] = assay: In vivo activity for protection against acetylcholine-induced bronchoconstriction in guinea pig after 5 min of intravenous administration (2 mg/kg); type: functional
Oryctolagus cuniculus [29] = assay: […] antagonistic activity against arachidonic-acid induced platelet aggregation at a concentration of 2*10e-4 M; type: functional; in short: as §2
Oryctolagus cuniculus [30] = assay: […] antagonistic activity against collagen induced platelet aggregation at a concentration of 40 ug/mL; type: functional; in short: as §2
Oryctolagus cuniculus [31] = assay: […] antagonistic activity against PAF induced platelet aggregation at a concentration of 5 x 10e-8 M; type: functional; in short: as §2

| Compound | EC50 (Oryctolagus cuniculus [1]) [µM] | EC50 (Oryctolagus cuniculus [2]) [µM] | EC50 (Oryctolagus cuniculus [13]) [µM] | EC50 (Oryctolagus cuniculus [14]) [µM] | EC50 (Oryctolagus cuniculus [15]) [µM] | Protection (Cavia porcellus [3]) [%] | Protection (Cavia porcellus [4]) [%] | Protection (Cavia porcellus [5]) [%] | Protection (Cavia porcellus [6]) [%] | Protection (Cavia porcellus [8]) [%] | Protection (Cavia porcellus [9]) [%] | Protection (Cavia porcellus [10]) [%] | Protection (Cavia porcellus [11]) [%] | ED50 (Oryctolagus cuniculus [12]) [µM] | Protection (Rattus norvegicus [16]) [%] | Protection (Rattus norvegicus [17]) [%] | Protection (Cavia porcellus [18]) [%] | Protection (Cavia porcellus [19]) [%] | Protection (Rattus norvegicus [25]) [%] | Protection (Rattus norvegicus [26]) [%] | further results |
| --- | --- | --- | --- | --- | --- | --- | --- | --- | --- | --- | --- | --- | --- | --- | --- | --- | --- | --- | --- | --- | --- |
| CCCCCCCCCCCCCCCCCCOCC(COC(=O)CCC[N+](C)(C)C)OC(C)=O (stereo unspecified) | 12 | > 100 |  |  |  |  |  |  |  |  |  |  |  |  |  |  |  |  |  |  |  |
| CCCCCCCCCCCCCCCCCCNC(=O)OCC(COC(=O)CCCC[N+](C)(C)C)OC(C)=O.[I-] (stereo unspecified) |  |  | 13 | 70 | > 100 |  | 38 |  |  |  | 79 |  | 17 | >100 | 46 | 63 | 88 | 90 |  |  | Protection (Cavia porcellus [20]): 80%; Protection (Rattus norvegicus [21]): 58%; Protection (Rattus norvegicus [22]): 74% |
| CCCCCCCCCCCCCCCCCCOC[C@H](COC(=O)CCCC[N+](C)(C)C)OC(C)=O.[I-] |  |  |  |  |  | 38 | 57 | 79 | 90 |  |  | 35 | 20 | >100 | 32 | 5 |  |  | 18 | 18 | Protection (Cavia porcellus [7]): 88%; Protection (Cavia porcellus [27]): 21%; Protection (Cavia porcellus [28]): 0%; EC50 (Oryctolagus cuniculus [29]): > 100 µM; EC50 (Oryctolagus cuniculus [30]): ~90 µM; EC50 (Oryctolagus cuniculus [31]): 20 µM |
| CCCCCCCCCCCCCCCCCCOC[C@@H](COC(=O)CCCC[N+](C)(C)C)OC(C)=O.[I-] |  |  | 11 | 84 | > 100 | 63 | 49 |  |  | 0 | 0 | 0 | 0 | >100 | 34 | 20 | 91 | 93 | 12 | 16 | Protection (Cavia porcellus [24]): 61% |

Further lines, with some results ahead:

| EC50 (Oryctolagus cuniculus [1]) [µM] | EC50 (Oryctolagus cuniculus [2]) [µM] | EC50 (Oryctolagus cuniculus [13]) [µM] | EC50 (Oryctolagus cuniculus [14]) [µM] | EC50 (Oryctolagus cuniculus [15]) [µM] | Compound | Protection (Cavia porcellus [3]) [%] | Protection (Cavia porcellus [4]) [%] | Protection (Cavia porcellus [5]) [%] | Protection (Cavia porcellus [6]) [%] | Protection (Cavia porcellus [8]) [%] | Protection (Cavia porcellus [9]) [%] | Protection (Cavia porcellus [10]) [%] | Protection (Cavia porcellus [11]) [%] | ED50 (Oryctolagus cuniculus [12]) [µM] | Protection (Rattus norvegicus [16]) [%] | Protection (Rattus norvegicus [17]) [%] | Protection (Cavia porcellus [18]) [%] | Protection (Cavia porcellus [19]) [%] | Protection (Rattus norvegicus [25]) [%] | Protection (Rattus norvegicus [26]) [%] | further results |
| --- | --- | --- | --- | --- | --- | --- | --- | --- | --- | --- | --- | --- | --- | --- | --- | --- | --- | --- | --- | --- | --- |
|  |  | 8 | 60 | > 100 | CCCCCCCCCCCCCCCCCCOCC(COC(=O)CCCC[N+](C)(C)C)OCC.[I-] (stereo unspecified) | 24 | 55 | 69 | 77 | 0 | 9 | 0 | 0 | >100 | 20 | 17 |  |  |  |  | Protection (Cavia porcellus [7]): 73% |
| 24 | > 100 |  |  |  | CCCCCCCCCCCCCCCCCCOCC(COC(=O)CC[N+](C)(C)C)OC(C)=O (stereo unspecified) |  |  |  |  |  |  |  |  |  |  |  |  |  |  |  |  |
| 18 | > 100 |  |  |  | CCCCCCCCCCCCCCCCCCOCC(COC(=O)CCCC[N+](C)(C)C)OC(C)=O (stereo unspecified) |  |  |  |  |  |  |  |  |  |  |  |  |  |  |  |  |
|  |  | 30.5 | 89 |  | CCCCCCCCCCCCCCCCCCNC(=O)OCC(COP(=O)([O-])OCC[n+]1ccsc1)OC (stereo unspecified) | 62 | 69 |  |  |  |  |  |  | >100 |  |  | 72 | 85 | 45 | 0 | Protection (Cavia porcellus [23]): 32%; Protection (Cavia porcellus [24]): 53% |
|  |  | 1.5 | 100 | > 100 | CCCCCCCCCCCCCCCCCCOCC(COC(=O)CCC[n+]1ccccc1)OCC.[Cl-] (stereo unspecified) | 52 | 60 | 60 | 100 | 34 | 16 | 16 | 8 | >100 | 53 | 22 |  |  | 51 | 20 |  |
